These results are taken from the RNAGym collection of RNA variant scans (doi:10.1126/science.aae0568).

Fewer inactive variants are shown than the library holds.

B1: tRNA (parent)
chain: GUUCCGUUGGCGUAAUGGUAACGCGUCUCCCUCCUAAGGAGAAGACUGCGGGUUCGAGUCCCGUACGGAACG

The variants in this data set derive from B1. Briefly: yeast fitness relative to wild type (ratio to wild type); higher = fitter; tRNA-Arg(CCU), competitive growth, 37 C, YPD. The essentials:
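The tRNA-Arg(CCU) gene variants were made by chemical synthesis with a 3% per-site mutation rate at 69 sites and inserted at the native genomic locus of Saccharomyces cerevisiae. After pooling, the strains were competed in YPD at 37°C for 24 hours in six parallel replicates. Gene amplicons from the start population and each end population were read by 100-nucleotide paired-end sequencing, and Darwinian fitness relative to wild type was taken from genotype frequency changes. Genotypes needed ≥ 100 starting reads, and estimates < 0.5 were set to 0.5.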
As for GUUCCGUUGGCGUAAUGGUUACGCGUCUGCCUCCUAGGGAGAAAACUGCGGGUUCGAGUCCCAUACGGAACG [A20U C29G A37G G44A G63A], the yeast fitness is at most 0.5.

For GUUCCGUUGGCGUAAUGGUUACGCGUUUCCCUCCUAAGGAGAAGACUGCGGGUUCGAGUCGCGUACGGAACG [A20U C27U C61G], the yeast fitness came to 0.647. The result for GUUCCGUUGGCGUAAUGGUUACGCGUCUCCCUCCUAAGGAGCAGACUGCGGGUUCGAGUCCCGUACGGAACG [A20U A42C] reads 0.648; that for GUUCCGUUGGCGUAAUGGUUACGCGUCUCCCUCCUAAGGAGUAGACUGCGGGUUCGAGUCCCGUACACAACG [A20U A42U G67A G68C], at most 0.5. For GUUCCGUUGGCGUAAUGGUUACGCGUCUCCGUCCUAAGGAGAAGACUGCGGGUUCGAGUCCCGUACGGCACG [A20U C31G A69C] the value was at most 0.5; for GUUCCGUUGGCGUAAUGGUUACGGGUCUCCGUCCUAAGGAGAAGACUGCGGAUUGGAGUCUCGUACGGAACG [A20U C24G C31G G52A C55G C61U], at most 0.5; for GUUCCGUUGGCGUAAUGGUUACGCGUCUCACUCCUAAGGCGAAGACUGCGGGUUCGAGUCCCGUACGGAACG [A20U C30A A40C], at most 0.5.

With GUUCCGUUGGCGUAAUGGUUACGGGUCUCCCUCCUAAGGAGAAGACUGGGGGUUCGAGUCCCGUACGGAACG [A20U C24G C49G], the yeast fitness is at most 0.5. In the case of GUUCCGUUGGCGUAAUGGUUACGCGUGUACCUCCUAAGGAGAAGACUGCGGGUUCGAGUCCCGUACGGAACG [A20U C27G C29A], the yeast fitness is at most 0.5. Turning to GUUCCGUUGGCGUAAUGGUUACGCGUCUCCGUCCUAAGGAGAAGACUGCGGGUUGGUGUCCCGUACGGAACG [A20U C31G C55G A57U], the yeast fitness was at most 0.5.

For GUUCCGUUGGCGUAAUGGUUACGCGUCUCCAUGCUAAGGAGAAGACUGCGGGUUCAAGUCCCGUACGGAACG [A20U C31A C33G G56A], the yeast fitness is at most 0.5. The result for GUUCCGUUGGCGUAAUGGUUACGCGUCUCCCUCCUAAGGAGAUGACUGAGGGUUCGAGUCCCGUACGAAACG [A20U A43U C49A G68A] reads at most 0.5; that for GUUCCGUUGGCGUAAUGGUUACGCGUCUCCCUCCUAAGGAGUAGACUGCGGGUUCGAGACCCGUACGGAACG [A20U A42U U59A], 0.59. The result for GUUCCGUUGGCGUAAUGGUUACGCGUCUCCUUCCUAAGGAGAAGACUGCGGGUUCAAGUCCCGUACGGCACG [A20U C31U G56A A69C] reads at most 0.5. For GUUCCGUUGGCGUAAUGGUUACGCGUCUCCGUCCUAAGGAGAAGACUGCGGGUUGGAGUGCCGUAUGGAUCG [A20U C31G C55G C60G C66U A70U] the value was at most 0.5; for GUUCCGUUGGCGUAAUGGUUACGCGUCUCCCUACUAAGGAGAAAACUGCGGGUUCGAGUCCUGUACGGAACG [A20U C33A G44A C62U], at most 0.5; for GUUCCGUUGGCGUAAUGGUUACGCGUCUCCAUCCUAAGGAAAAGACUGCGGGUUCGAGUCCCGUACGGAACG [A20U C31A G41A], at most 0.5. As for GUUCCGUUGGCGUAAUGGUUACGCGUCUGCCUCCUAAGGAGAAGACUGGGGGUUCGAGUCCCCUACGGAACG [A20U C29G C49G G63C], the yeast fitness is 0.543. Regarding GUUCCGUUGGCGUAAUGGUUACGCGUCUCCCUCCUAAGGUGAAGACUGCGGGUUCGAGACCCGUACGGAACG [A20U A40U U59A], the yeast fitness is at most 0.5.

Turning to GUUCCGUUGGCGUAAUGGUUACGGGUCUCCAUCCUAAGGAGAAGACUGCGGGUUCGACUCCCGUACGGAACG [A20U C24G C31A G58C], the yeast fitness worked out at 0.504. The result for GUUCCGUUGGCGUAAUGGUUACGCGUCUCCCUCCUAAGGAGUAGACUGCGGGUUCGAGUCUCGUAUGGAACG [A20U A42U C61U C66U] reads at most 0.5; that for GUUCCGUUGGCGUAAUGGUUACGCGUCUUGCUCAAAAGGAGAAGACUCCGGGUUCGAGUCCCGUACGGAACG [A20U C29U C30G C34A U35A G48C], at most 0.5; that for GUUCCGUUGGCGUAAUGGUUACGCGUCUCGCUCCUAAGGAGAAGACUGCGGGUUCGAGUCCCGUACGGAACG [A20U C30G], 0.61. On to GUUCCGUUGGCGUAAUGGUUACGCGUCUGCCUCCUAAGGAGAAGACCGGGGGUUCGAGUCCCCUACGGAACG [A20U C29G U47C C49G G63C], for which the yeast fitness is at most 0.5. For GUUCCGUUGGCGUAAUGGUUACGCGUCUCGCUACUAAGGAGAAGACUGCAGAUUCGAGUUGCGUACAGAACG [A20U C30G C33A G50A G52A C60U C61G G67A] the value was at most 0.5; for GUUCCGUUGGCGUAAUGGUUACGCGUCUUCCUCCUAAGGAGAAGACUGCGGGUUCGGGUCCCGUGCGGAACG [A20U C29U A57G A65G], at most 0.5.

As for GUUCCGUUGGCGUAAUGGUUACGCGUCUCCCUCCUAAGGAGAAGACUGCGGGUUCGUGUCCCGUACGGAACG [A20U A57U], the yeast fitness stood at 0.762. Regarding GUUCCGUUGGCGUAAUGGUUAGGCGUCUCCCUCCUAAGGGGAAGACUGCGGGUUCGAGUCCCGUACGGAACG [A20U C22G A40G], the yeast fitness stood at 0.745. On to GUUCCGUUGGCGUAAUGGUUACGUGUCUCCCUCCUAAGGAGCAGACUGCGGGUUCGAGUCCGGUACGGAACG [A20U C24U A42C C62G], for which the yeast fitness was 0.735. For the variant GUUCCGUUGGCGUAAUGGUUACGCGUGUCGCUCCUCAGGAGAAGACUGCGGGUUCGAGUCCCGUACGGAUCG [A20U C27G C30G A36C A70U], the yeast fitness was at most 0.5.

For the variant GUUCCGUUGGCGUAAUGGUUAGGCGUCUCCCUCCUAAGGAGAAGACUGCGGGUUCGAGUACCGUACGGAACG [A20U C22G C60A], the yeast fitness was at most 0.5. Take GUUCCGUUGGCGUAAUGGUUACGCGUCUCGCUCCUAAGGAGAAGACUGCGGGUUCGAGUCCCGUACGGUACG [A20U C30G A69U]: the yeast fitness worked out at 0.59.

For GUUCCGUUGGCGUAAUGGUUACGCGUCUCCCUCCUAAGGAGCAGACUACGGGUUCGAGUCCCGUACGGAACG [A20U A42C G48A], the yeast fitness came to 0.543. Regarding GUUCCGUUGGCGUAAUGGUUACGCGUGUCCCUCCUAAGGAGAAGACUGAGGGUUCGAGUCCCGUACGGAACG [A20U C27G C49A], the yeast fitness is at most 0.5. The result for GUUCCGUUGGCGUAAUGGUUAUGCGUCUCCCUACUAAGGAGAAGACUGCGGGUUCGAGUCCCGUAAGGAACG [A20U C22U C33A C66A] reads at most 0.5; that for GUUCCGUUGGCGUAAUGGUUAGGCGUCUCCCUCCUAAGGAGAAGACCGCGGGUUCGAGUCCCGUACGGAACG [A20U C22G U47C], at most 0.5; that for GUUCCGUUGGCGUAAUGGUUACGCGUCUCCCUACUAAGGACAAGACUGCGGGUUCGAGUCCCGUACGGAACG [A20U C33A G41C], at most 0.5.
